# Compounds with a hit are over-represented: about 2% of the library has one in this group of screens.
# STAT3 activator = IL-6 driven STAT3 reporter potentiators, primary screen, U3A cells, luciferase, luminescence, MLSCN library; AID 871, 2007; IL-6 STAT3-luciferase reporter; 100% = signal with IL-6 EC80 alone; hit rate 0.91% among 190,000; activation (% of control), % at 5.6 µM;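 active means activation above the screen-wide mean of compound activation plus 3 SD, cut at about 130% in these data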;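 further: 0% = background luminescence of wells with medium and substrate only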
#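 Test system: Human STAT1-deficient U3A cells with stable STAT3-luciferase reporter | Also added: Interleukin-6, 33 ng/mL | Timing: Compound pre-incubation 1 h before IL-6, then 6 h stimulation at 37 °C | Technique: Luciferase reporter luminescence | Read-out: Percent of IL-6-only median luminescence | Benchmarks: IL-6-only wells as 100% reference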
# HSP90 inh = HSP90 inhibitors, primary screen, cell lysate, luminescence | Heat shock protein HSP 90 (rabbit reticulocyte lysate; luciferase refolding) | Rabbit reticulocyte lysate, luciferase refolding luminescence, 3 h | inhibition, % at 5.6 µM | hit rate 0.91% among 290,000;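 active means inhibition above the screen-wide mean plus 3 SD, computed separately per campaign, cut at about 16% in these data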;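 further: 0% = DMSO wells and 100% = 60 µM geldanamycin wells; inhibitors lower the luminescence because luciferase stays unfolded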
# STAT1 blocker = STAT1 signaling inhibitors, primary screen, cell-based, HTS, luciferase reporter | NIH 3T3 STAT1-luciferase reporter, IFN-gamma, luminescence | inhibition, % at 5.5 µM | hit rate 0.35% among 200,000;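 active means inhibition above a set limit, the mean inhibition across all tested compounds plus 3 SD, cut at about 34% in these data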;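 further: 0% = IFN-gamma with DMSO and 100% = IFN-gamma with 300 µM nifuroxazide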
# STAT3 inh = IL-6 driven STAT3 reporter inhibitors, primary screen, U3A cells, luciferase, luminescence, MLSCN library | inhibition, % at 5.5 µM | IL-6 STAT3-luciferase reporter; host cell line lacks STAT1 | hit rate 0.89% among 190,000;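 active means inhibition above the mean inhibition across all screened compounds plus 3 SD, cut at about 44% in these data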;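 further: 0% = DMSO only wells and 100% = 100 µM nifuroxazide control wells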
# HSP90 inh confirm = HSP90 inhibitors, confirmation, cell lysate, luminescence; hit rate 64% among 2,300; inhibition, % at 5.9 µM; AID 1846, 2009; shares compounds with HSP90 inh; rabbit reticulocyte lysate, luciferase refolding luminescence, 3 h; in the data active means inhibition above about 18%;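 further: 0% = vehicle wells and 100% = reference inhibitor wells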
# luciferase ctr = firefly luciferase inhibitors, HSP90 counter-screen, confirmation, artefact control for HSP90 inhibitor project, biochemical, luminescence, triplicate. inhibition, % at 5.9 µM. AID 1847, 2009. purified native firefly luciferase. hit rate 48% among 2,300. shares compounds with HSP90 inh;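 active means inhibition above the mean inhibition of all tested sample wells plus 3 SD, cut at about 10% in these data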;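 further: 0% = DMSO with luciferase and 100% = wells lacking luciferase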
# Target sequence (P08659 whole entry, looked up): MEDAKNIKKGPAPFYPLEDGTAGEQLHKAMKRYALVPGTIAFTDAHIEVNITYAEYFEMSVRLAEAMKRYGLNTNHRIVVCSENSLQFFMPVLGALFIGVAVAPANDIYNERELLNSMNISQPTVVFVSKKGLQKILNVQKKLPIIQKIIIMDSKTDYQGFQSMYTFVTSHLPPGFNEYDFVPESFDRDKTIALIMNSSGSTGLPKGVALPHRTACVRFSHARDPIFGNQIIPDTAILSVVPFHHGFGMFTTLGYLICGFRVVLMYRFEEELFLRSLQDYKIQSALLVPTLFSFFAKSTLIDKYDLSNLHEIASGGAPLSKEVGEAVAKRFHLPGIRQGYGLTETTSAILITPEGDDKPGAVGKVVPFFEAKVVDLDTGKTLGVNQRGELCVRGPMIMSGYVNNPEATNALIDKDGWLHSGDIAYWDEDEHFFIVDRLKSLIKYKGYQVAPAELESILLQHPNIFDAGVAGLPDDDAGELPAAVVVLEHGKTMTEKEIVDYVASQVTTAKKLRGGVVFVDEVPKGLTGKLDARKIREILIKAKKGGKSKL
# An asterisk follows results filed as active; nt = no result shown; ! = not active in a repeat.
SMILES,STAT3 activator,HSP90 inh,STAT1 blocker,STAT3 inh,HSP90 inh confirm,luciferase ctr
Cc1ccc(/C=N/Nc2ccc(Cl)c(C(=O)O)c2)s1,129,24*,-49,-31,77*,37*
CCCCOC(=O)CSc1nc(N)c(C#N)c(-c2ccc(OC)cc2)c1C#N,96,25*,1,10,5,-6
O=C(CN(Cc1ccco1)C(=O)CNS(=O)(=O)c1ccc(Cl)cc1)NCc1ccco1,nt,55*,nt,nt,-2,-8
CCN(CC)CCN(Cc1cc2cc3c(cc2[nH]c1=O)OCO3)C(=S)NC,nt,29*,nt,nt,-1,-4
Cc1ccc(-c2nc3ccccc3o2)cc1NC(=S)NC(=O)c1cccs1,105,1,-20,4,nt,nt
Cc1ccc(/C=C/C(=O)N2CCc3ccccc32)o1,91,2,-92,13,nt,nt
CC(=O)c1cccc(NC(=O)c2cccc(S(=O)(=O)N3CCOCC3)c2)c1,nt,-2,nt,nt,nt,nt
C=CCN1C(=O)N(c2ccccc2)C(=O)C1CC(=O)Nc1ccc(OC)cc1 (configuration not stated),nt,2,nt,nt,nt,nt
CN(C)c1ccc(NC(=S)c2ccccn2)cc1,16,66*,68*,98*,94*,90*
CN=c1scc(-c2ccccc2F)n1/N=C/c1ccc(O)c(O)c1O,62,22*,87*,50*,92*,89*
O=C(O)c1ccc(NCc2nc3ccccc3n2Cc2ccccc2)cc1,nt,4,nt,nt,nt,nt
O=C(/C=C/c1ccc(-c2ccccc2[N+](=O)[O-])o1)c1ccccc1,100,0,-3,5,nt,nt
Nc1cc2nsnc2cc1Br,85,25*,11,24,14,-5
Nc1cc(-c2ccccc2)ccc1O,102,24*!,8,2,80*,-18
COCC(C)NC(=O)c1ccc2c(c1)S(=O)(=O)c1ccccc1C2=O (configuration not stated),nt,2,nt,nt,nt,nt
O=C(CN1C(=O)c2ccccc2S1(=O)=O)c1ccccc1Cl,nt,53*,nt,nt,76*,-15
Cc1ccc(/C=N/Nc2nc(Cl)c(Cl)cc2Cl)s1,108,-1,-52,-5,nt,nt
Cc1cc(C(=O)COc2cccnc2[N+](=O)[O-])c(C)n1Cc1cccs1,75,8,13,32,nt,nt
CCC1=Nc2cc(C(=O)NCCN3CCOCC3)ccc2Sc2ccccc21,nt,-5,nt,nt,nt,nt
Cc1ccc(N2C(=O)CC(N3CCN/C3=C3\CC/C(=C\c4ccccc4)C3=O)C2=O)cc1 (configuration not stated),105,18*,-3,-2,6,-5
Cc1nc(N)sc1-c1csc(N(C)c2ccc(O)cc2)n1,106,27*,-9,0,-10,-21
COc1ccc(-n2nc(C(=O)NCC(=O)NCCCN3CC(C)CC(C)C3)c3ccccc3c2=O)cc1 (configuration not stated),nt,-2,nt,nt,nt,nt
CCCNC(=O)CSCc1nc(-c2ccc(SC)cc2)oc1C,95,3,13,17,nt,nt
CC(C)CCN1C(=O)C2(OCCCO2)c2cc(Cl)ccc21,nt,-2,nt,nt,nt,nt
CC(=O)c1ccc(NC(=O)c2ccc(C)c(S(=O)(=O)N3CCOCC3)c2)cc1,nt,-2,nt,nt,nt,nt
SMILES,STAT3 activator,HSP90 inh,STAT1 blocker,STAT3 inh,HSP90 inh confirm,luciferase ctr
Cc1ccccc1-n1nnnc1Sc1nnnn1-c1ccccc1,104,2,26,0,nt,nt
COc1ccccc1OCC(=O)Nc1ccccn1,92,70*,-29,16,20*,3
C/C(=N\NC(=O)c1n[nH]c2c1CCC2)c1cccs1,nt,33*,nt,nt,84*,72*
CC(C)(C)c1cc(NC(=O)c2ccco2)no1,nt,19*,nt,nt,31*,12*
Cc1cc(/C=C2\SC(=O)N(C)C2=O)c(C)n1-c1ccc(O)cc1,nt,48*,nt,nt,64*,63*
CCn1nnc2cc(C(=O)NCCc3ccccc3F)ccc21,nt,43*,nt,nt,59*,39*
